Laboratory results reported in PMC3016151 (Investigational New Drugs, 2009).

Key:
[1] = Pharmacokinetics of telatinib in phase I patients; type: in vivo, human; conditions: for Dose normalized AUC, mean: cycle 1 day 14, 150 mg tablets
[2] = test system: patients with advanced or metastatic solid tumors; experiment: Telatinib-induced toxicity in phase I patients; type: in vivo, human
How it was run: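 Patients with advanced or metastatic solid tumours (ECOG ≤2) took test compound orally, od or bid, continuously (20 mg od to 1,500 mg bid). Adverse events were graded by NCI-CTC v3.0 over all treatment cycles. KDR and FLT4 SNPs were TaqMan-genotyped on a dynamic array using DNA from residual frozen blood. Toxicity was compared by two-sided chi-square (3×2 genotype; 2×2 carrier vs noncarrier).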

[3] = phase I and pharmacological study; cited from earlier work
[4] = test system: adenosine triphosphate binding cassette (ABC) B1 (ABCB1) transporter; conditions: in vitro studies; data on file at Bayer Pharmaceuticals Corporation; cited from earlier work
[5] = all treatment cycles, 33 patients, all dose levels

CNC(=O)c1cc(COc2nnc(Nc3ccc(Cl)cc3)c3ccoc23)ccn1 [telatinib, Telatinib]
Dose normalized AUC, mean ([1]; ABCB1 1236C>T genotype CC, n=9): 7.84 | Dose normalized AUC, mean ([1]; ABCB1 1236C>T genotype CT, n=15): 11.60 | Dose normalized AUC, mean ([1]; ABCB1 1236C>T genotype TT, n=5): 4.82 | Dose normalized AUC, mean ([1]; ABCB1 2677G>A/T genotype GG, n=9): 7.84 | Dose normalized AUC, mean ([1]; ABCB1 2677G>A/T genotype TG, n=15): 11.60 | Dose normalized AUC, mean ([1]; ABCB1 2677G>A/T genotype TT, n=5): 4.82 | Dose normalized AUC, mean ([1]; ABCB1 3435C>T genotype CC, n=7): 7.30 | Dose normalized AUC, mean ([1]; ABCB1 3435C>T genotype CT, n=16): 11.10 | Dose normalized AUC, mean ([1]; ABCB1 3435C>T genotype TT, n=6): 6.65 | Dose normalized AUC, mean ([1]; ABCB1 -129T>C genotype CC, n=1): 11.79 | Dose normalized AUC, mean ([1]; ABCB1 -129T>C genotype TC, n=2): 15.65 | Dose normalized AUC, mean ([1]; ABCB1 -129T>C genotype TT, n=26): 8.67 | Dose normalized AUC, mean ([1]; ABCC1 825T>C genotype TC, n=11): 10.90 | Dose normalized AUC, mean ([1]; ABCC1 825T>C genotype TT, n=18): 8.26 | Dose normalized AUC, mean ([1]; ABCC1 1062T>C genotype CC, n=2): 13.45 | Dose normalized AUC, mean ([1]; ABCC1 1062T>C genotype TC, n=10): 9.95 | Dose normalized AUC, mean ([1]; ABCC1 1062T>C genotype TT, n=17): 8.36 | Dose normalized AUC, mean ([1]; ABCC1 2012G>T genotype GG, n=24): 8.80 | Dose normalized AUC, mean ([1]; ABCC1 2012G>T genotype GT, n=4): 13.46 | Dose normalized AUC, mean ([1]; ABCC1 2012G>T genotype TT, n=1): 3.63 | Dose normalized AUC, mean ([1]; ABCC1 rs129081 genotype CC, n=5): 10.22 | Dose normalized AUC, mean ([1]; ABCC1 rs129081 genotype GC, n=15): 10.44 | Dose normalized AUC, mean ([1]; ABCC1 rs129081 genotype GG, n=9): 6.77 | Dose normalized AUC, mean ([1]; ABCG2 346G>A genotype AG, n=4): 6.00 | Dose normalized AUC, mean ([1]; ABCG2 346G>A genotype GG, n=25): 9.78 | Dose normalized AUC, mean ([1]; ABCG2 421C>A genotype CA, n=6): 10.48 | Dose normalized AUC, mean ([1]; ABCG2 421C>A genotype CC, n=23): 8.95 | Dose normalized AUC(0–12), mean (range) ([1]; oral, cycle 1 day 14 (steady-state), AUC(0–12)/actual dose): 9.26 (0.98–34.60) µg.hr/L per mg of dose | Grade 3–4 toxicity, number of patients ([2]; 33 patients): 3 patients | Hypertension (most frequently observed side-effect), number of patients ([2]; 33 patients, unrelated to dose): 7 n | Toxicity: any toxicity grade 1–4 all cycles, No (number of patients) ([2]; FLT4 1480A>G genotype AA): 7 | Toxicity: any toxicity grade 1–4 all cycles, Yes (number of patients) ([2]; FLT4 1480A>G genotype AA): 20 | Toxicity: any toxicity grade 1–4 all cycles, No (number of patients) ([2]; FLT4 1480A>G genotype AG): 3 | Toxicity: any toxicity grade 1–4 all cycles, Yes (number of patients) ([2]; FLT4 1480A>G genotype AG): 3 | Toxicity: any toxicity grade 1–4 all cycles, No (number of patients) ([2]; FLT4 2670C>G genotype CC): 6 | Toxicity: any toxicity grade 1–4 all cycles, Yes (number of patients) ([2]; FLT4 2670C>G genotype CC): 11 | Toxicity: any toxicity grade 1–4 all cycles, No (number of patients) ([2]; FLT4 2670C>G genotype CG): 3 | Toxicity: any toxicity grade 1–4 all cycles, Yes (number of patients) ([2]; FLT4 2670C>G genotype CG): 9 | Toxicity: any toxicity grade 1–4 all cycles, No (number of patients) ([2]; FLT4 2670C>G genotype GG): 1 | Toxicity: any toxicity grade 1–4 all cycles, Yes (number of patients) ([2]; FLT4 2670C>G genotype GG): 3 | Toxicity: any toxicity grade 1–4 all cycles, No (number of patients) ([2]; KDR 1192G>A genotype CC): 5 | Toxicity: any toxicity grade 1–4 all cycles, Yes (number of patients) ([2]; KDR 1192G>A genotype CC): 19 | Toxicity: any toxicity grade 1–4 all cycles, No (number of patients) ([2]; KDR 1192G>A genotype TC): 4 | Toxicity: any toxicity grade 1–4 all cycles, Yes (number of patients) ([2]; KDR 1192G>A genotype TC): 4 | Toxicity: any toxicity grade 1–4 all cycles, No (number of patients) ([2]; KDR 1192G>A genotype TT): 1 | Toxicity: any toxicity grade 1–4 all cycles, Yes (number of patients) ([2]; KDR 1192G>A genotype TT): 0 | Toxicity: any toxicity grade 1–4 all cycles, No (number of patients) ([2]; KDR 1719A>T genotype AA): 1 | Toxicity: any toxicity grade 1–4 all cycles, Yes (number of patients) ([2]; KDR 1719A>T genotype AA): 1 | Toxicity: any toxicity grade 1–4 all cycles, No (number of patients) ([2]; KDR 1719A>T genotype TA): 4 | Toxicity: any toxicity grade 1–4 all cycles, Yes (number of patients) ([2]; KDR 1719A>T genotype TA): 9 | Toxicity: any toxicity grade 1–4 all cycles, No (number of patients) ([2]; KDR 1719A>T genotype TT): 5 | Toxicity: any toxicity grade 1–4 all cycles, Yes (number of patients) ([2]; KDR 1719A>T genotype TT): 13 | Toxicity: any toxicity grade 1–4 all cycles, No (number of patients) ([2]; KDR -604T>C genotype CC): 3 | Toxicity: any toxicity grade 1–4 all cycles, Yes (number of patients) ([2]; KDR -604T>C genotype CC): 7 | Toxicity: any toxicity grade 1–4 all cycles, No (number of patients) ([2]; KDR -604T>C genotype CT): 5 | Toxicity: any toxicity grade 1–4 all cycles, Yes (number of patients) ([2]; KDR -604T>C genotype CT): 13 | Toxicity: any toxicity grade 1–4 all cycles, No (number of patients) ([2]; KDR -604T>C genotype TT): 2 | Toxicity: any toxicity grade 1–4 all cycles, Yes (number of patients) ([2]; KDR -604T>C genotype TT): 3 | Any toxicity grade 1–4, patients [2, 5]: 23 (70) n (%) | Any toxicity grade 3 or 4, patients [2, 5]: 3 (9) n (%) | Hypertension grade 1–4, patients [2, 5]: 7 (21) n (%) | Hypertension grade 3 or 4, patients [2, 5]: 2 (6) n (%) | any grade 1–4 toxicity, number of patients ([2]; during all treatment cycles): 23 out of 33 patients | any grade 1–4 toxicity, share of patients ([2]; during all treatment cycles, 33 patients): 70% | AUC(0–12) interpatient variability, % coefficient of variation [3]: 20–150% | Cmax interpatient variability, % coefficient of variation [3]: 20–150% | dose proportionality of pharmacokinetics [3]: dose proportional | substrate of the ABCB1 transporter [4]: weak substrate
